Assay [1] addresses T1, TRPV3 E682Q/E689Q/D727N (QQN) (Mus musculus, UniProt Q8K424, D727N/E682Q/E689Q).
T1 sequence (Q8K424 1-791 E682Q/E689Q/D727N): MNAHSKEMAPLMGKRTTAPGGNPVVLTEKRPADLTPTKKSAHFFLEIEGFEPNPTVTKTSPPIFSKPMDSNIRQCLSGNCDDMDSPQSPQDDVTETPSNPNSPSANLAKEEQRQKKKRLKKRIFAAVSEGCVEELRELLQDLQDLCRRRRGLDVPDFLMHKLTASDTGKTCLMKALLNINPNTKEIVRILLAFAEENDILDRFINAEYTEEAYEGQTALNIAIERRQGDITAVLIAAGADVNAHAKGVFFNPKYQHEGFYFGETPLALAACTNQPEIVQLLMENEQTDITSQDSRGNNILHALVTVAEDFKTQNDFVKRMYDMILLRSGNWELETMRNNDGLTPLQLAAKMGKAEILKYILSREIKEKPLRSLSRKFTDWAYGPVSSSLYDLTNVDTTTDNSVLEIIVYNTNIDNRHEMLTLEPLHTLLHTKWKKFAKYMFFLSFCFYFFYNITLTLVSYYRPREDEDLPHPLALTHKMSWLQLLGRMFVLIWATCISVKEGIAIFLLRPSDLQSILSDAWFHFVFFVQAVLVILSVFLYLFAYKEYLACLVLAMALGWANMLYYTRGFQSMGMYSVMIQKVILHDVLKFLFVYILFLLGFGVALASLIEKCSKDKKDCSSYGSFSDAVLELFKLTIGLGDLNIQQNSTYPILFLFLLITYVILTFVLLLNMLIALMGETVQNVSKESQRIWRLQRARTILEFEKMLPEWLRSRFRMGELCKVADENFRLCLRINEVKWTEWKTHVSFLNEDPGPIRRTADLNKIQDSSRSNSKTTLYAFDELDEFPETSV
Description: whole-cell voltage-clamp recording in transfected HEK293 cells. It counts as cell-based.

Assay [2] deals with T2, WT mouse TRPV3 (Mus musculus, UniProt Q8K424).
T2 sequence (Q8K424 1-791): T1 sequence (Q8K424 1-791 E682Q/E689Q/D727N) with Q682E, Q689E, N727D
Description: cell-based Ca2+ assay. Conditions: pH 7.4 vs pH 5.6. Put shortly:
(§1)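 Mouse TRPV3 (WT or mutant) was transfected into HEK293 cells in 96-well plates. Cells were loaded with 5 µM Fluo-4/AM, 0.02% Pluronic F-127 and 0.1% BSA in HEPES ECS (pH 7.4) at 37°C for 60 min, with 2 mM probenecid throughout. 2-APB was added once per well in ECS, or in Mes acidic solution giving final pH 5.6. AUC was normalized to the plate maximum, and EC50 at each pH came from a Hill fit.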

The target of a further assay is T3, TRPV3 E631A (Mus musculus, UniProt Q8K424, E631A).
T3 sequence (Q8K424 1-791 E631A): T1 sequence (Q8K424 1-791 E682Q/E689Q/D727N) with E631A, Q682E, Q689E, N727D
Description: whole-cell voltage-clamp recording in transfected HEK293 cells. The class given is cell-based. Conditions: n = 3. Put shortly: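 Whole-cell clamp at 22–24°C of HEK293 cells transiently expressing mutant mouse TRPV3. Pipette: 140 mM CsCl, 1 EGTA, pH 7.2. Bath: nominally Ca2+-free. 30 µM 2-APB was perfused at pHe 7.4, then in pH 5.0 Mes-buffered solution. Ramps ran −100 to +100 mV over 200 ms every second from 0 mV holding. Current ratio pHe 5.0/7.4 was taken at ±100 mV.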

Assay [3] concerns TRPV3 C-terminal double and triple mutants (E682Q, E689Q, D727N combinations). Description: cell-based Ca2+ assay. More on the design: species or system mouse. The following applies: pH 7.4 vs pH 5.6. The procedure, abridged:
as §1

In assay [4] the target is T1, TRPV3 E682Q/E689Q/D727N (QQN). Description: cell-based Ca2+ assay. Put shortly: as §1
Another assay addresses T4, TRPV3 E682Q/D727N (Mus musculus, UniProt Q8K424, D727N/E682Q).
T4 sequence (Q8K424 1-791 E682Q/D727N): T1 sequence (Q8K424 1-791 E682Q/E689Q/D727N) with Q689E
Description: cell-based Ca2+ assay. The procedure, abridged:
(§2)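 Ca2+ plate assay with FlexStation in HEK293 cells transiently expressing mutant mouse TRPV3. Fluo-4/AM loading was 5 µM for 60 min at 37°C in pH 7.4 ECS with probenecid; cells were then washed. Agonist was delivered robotically at varied concentrations, each well dosed once. Read-out was ex 494/em 525 nm at 0.67 Hz. AUC was normalized to the plate maximum, and EC50 was obtained by Hill fitting.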

In assay [5] the target is T2, WT mouse TRPV3. Description: whole-cell voltage-clamp recording in transfected HEK293 cells. It counts as cell-based. The following applies: 300 µM carvacrol; for repeated stimulations needed to approach the maximal response: 30-s applications. Put shortly: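 Sensitization by intracellular pH: 300 µM carvacrol was applied repeatedly in whole-cell mode to HEK293 cells expressing mouse TRPV3. External solution was pH 7.4, nominally Ca2+-free. pHi was set to 7.2, 6.5 or 6.0 by CsCl/EGTA pipette solutions. The stimulation reaching maximal response was noted. Temperature was 22–24°C.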

The next assay has as its target T5, TRPV3 E689Q/D727N (Mus musculus, UniProt Q8K424, D727N/E689Q).
T5 sequence (Q8K424 1-791 E689Q/D727N): T1 sequence (Q8K424 1-791 E682Q/E689Q/D727N) with Q682E
Description: cell-based Ca2+ assay. Put shortly: as §2

Usually EC50 stands for the concentration that produces a half-maximal response. Read a high EC50 as a need for much substance.

SMILES strings stand for the structures. Positions count from the first letter of the chain named.

Take `NCCOB(c1ccccc1)c1ccccc1` [2-APB, 2-aminoethoxydiphenyl borate]: the “delay in current development after the addition of 2-APB” value in assay [1] (5 µM 2-APB, pHe 6.5, nominally Ca2+-free bath) was approximately 30 s. For the same compound, the “ratio for 2-APB EC50 values obtained at pH 7.4 and pH 5.6” value at WT mouse TRPV3 [2] was approximately 15; in assay [3], less than 4.6; in assay [4] (pH 7.4 vs pH 5.6), 0.92. Moreover, the results for the “5.0:7.4 pH ratio of 2-APB-evoked current” value on TRPV3 E631A (+100 mV) and at TRPV3 E631A (−100 mV) were 0.98 ± 0.09 and 1.02 ± 0.03, respectively.
For the compound `Cc1ccc(C(C)C)cc1O` [carvacrol], in assay [1] (300 µM carvacrol, 30-s applications, pHi 7.2, external pH 7.4), the “stimulation at which the highest level of response was reached” value is recorded as “first stimulation”. For the same compound, the EC50 at TRPV3 E682Q/D727N stood at 197 ± 7.8 µM; at TRPV3 E689Q/D727N, 60.2 ± 3.2 µM; in assay [4] it was 119 ± 7.6 µM. For the same compound, the “repeated stimulations needed to approach the maximal response” value on WT mouse TRPV3 [5] (pHi 6.0, external pH 7.4) is “five”; at WT mouse TRPV3 [5] (pHi 7.2, external pH 7.4), approximately 14. The “decrease of carvacrol-evoked TRPV3 current by pH 5.5 compared with pH 7.4” value on WT mouse TRPV3 [5] (presensitized cells, +80 mV, nominally Ca2+-free bath) is recorded as approximately 50%.

The values are drawn from article PMC7745752 (The Journal of General Physiology, 2020).
